From ChEMBL document CHEMBL4665639, “N-Benzylanilines as Fatty Acid Synthesis Inhibitors against Biofilm-related Methicillin-resistant Staphylococcus aureus” (ACS Med Chem Lett, 2019)
Activity calls are given as the source filed them.

Tests used:
Staphylococcus aureus [1] = assay: Antibacterial activity against methicillin-resistant Staphylococcus aureus clinical isolate 16 assessed as bacterial growth inhibition after 24 hrs by CLSI protocol based broth microdilution assay; format: functional
Procedure, shortened: (§1)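 Broth dilution MIC against 19 multidrug-resistant clinical S. aureus isolates, each taken from a different specimen type.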

Staphylococcus aureus [2] = assay: Antibiofilm activity against methicillin-resistant Staphylococcus aureus clinical isolate 17 assessed as disruption of preformed biofilm up to 2 mg/L after 24 hrs by MTT assay; format: functional, organism-based; conditions: dose mg/L <=2, time 24.0 hrs
Procedure, shortened: (§2)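 Biofilms of clinical MRSA isolates that form biofilm in culture were preformed for 24 h and then exposed to compound to measure disruption. Significance of control vs treated is given at p < 0.05, 0.01 and 0.001.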

Staphylococcus aureus [3] = assay: Antibacterial activity against methicillin-resistant Staphylococcus aureus clinical isolate 12 assessed as bacterial growth inhibition after 24 hrs by CLSI protocol based broth microdilution assay; format: functional; procedure, shortened: as §1
Staphylococcus aureus [4] = assay: Antibacterial activity against methicillin-resistant Staphylococcus aureus clinical isolate 10 assessed as bacterial growth inhibition after 24 hrs by CLSI protocol based broth microdilution assay; format: functional; procedure, shortened: as §1
Staphylococcus aureus [5] = assay: Antibacterial activity against methicillin-resistant Staphylococcus aureus clinical isolate 4 assessed as bacterial growth inhibition after 24 hrs by CLSI protocol based broth microdilution assay; format: functional; procedure, shortened: as §1
Staphylococcus aureus [6] = assay: Antibacterial activity against methicillin-resistant Staphylococcus aureus clinical isolate 14 assessed as bacterial growth inhibition after 24 hrs by CLSI protocol based broth microdilution assay; format: functional; procedure, shortened: as §1
Staphylococcus aureus [7] = assay: Inhibition of Staphylococcus aureus ATCC 6538 fabI expressed in Escherichia coli BL21 (DE3) assessed as oxidation of NADPH to NADP+ using trans-2-octenoyl CoA as substrate incubated for 2 hrs in presence of NADPH by spectrophotometric analysis
Staphylococcus aureus [8] = assay: Antibiofilm activity against methicillin-resistant Staphylococcus aureus clinical isolate 4 assessed as disruption of preformed biofilm up to 2 mg/L after 24 hrs by MTT assay; format: functional, organism-based; conditions: dose mg/L <=2, time 24.0 hrs; procedure, shortened: as §2
Staphylococcus aureus [9] = assay: Antibiofilm activity against methicillin-resistant Staphylococcus aureus ATCC 43300 assessed as reduction in biofilm biomass at 0.5 to 4 mg/L after 24 hrs by MTT assay; format: functional, organism-based; conditions: dose mg/L 0.5-4, time 24.0 hrs
Procedure, shortened: (§3)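 Biofilm growth of MRSA ATCC 43300 measured in the presence of compound in cultivation plates, with a DMSO control. Significance of control vs treated is given at p < 0.05, 0.01 and 0.001.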

Staphylococcus aureus [10] = assay: Antibiofilm activity against methicillin-resistant Staphylococcus aureus ATCC 43300 assessed as inhibition of biofilm at 0.5 to 2 mg/L after 24 hrs by MTT assay; format: functional, organism-based; conditions: dose mg/L 0.5-2, time 24.0 hrs; procedure, shortened: as §3
GES1 = assay: Cytotoxicity against human GES1 cells assessed as reduction in cell viability at 80 mg/L after 24 hrs by MTT assay relative to control; format: cell-based; conditions: ges1, 24 h, at 80 µg/mL
Escherichia coli = assay: Antibacterial activity against Escherichia coli assessed as bacterial growth inhibition after 24 hrs by CLSI protocol based broth microdilution assay; format: functional
Staphylococcus aureus [11] = assay: Binding affinity to Staphylococcus aureus ATCC 6538 fabI expressed in Escherichia coli BL21 (DE3) assessed as tetramer transition of partial dimer resulting in peak shift at 1:10:10 ratio incubated for overnight in presence of NADP+ by analytical size exclusion chromatography; conditions: time 12.0 hrs
Staphylococcus aureus [12] = assay: Antibacterial activity against methicillin-resistant Staphylococcus aureus clinical isolate 17 assessed as bacterial growth inhibition after 24 hrs by CLSI protocol based broth microdilution assay; format: functional; procedure, shortened: as §1
Staphylococcus aureus [13] = assay: Antibacterial activity against methicillin-resistant Staphylococcus aureus clinical isolate 13 assessed as bacterial growth inhibition after 24 hrs by CLSI protocol based broth microdilution assay; format: functional; procedure, shortened: as §1
Staphylococcus aureus [14] = assay: Antibacterial activity against methicillin-resistant Staphylococcus aureus clinical isolate 6 assessed as bacterial growth inhibition after 24 hrs by CLSI protocol based broth microdilution assay; format: functional; procedure, shortened: as §1
L02 = assay: Cytotoxicity against human L02 cells assessed as reduction in cell viability at 80 mg/L after 24 hrs by MTT assay relative to control; format: cell-based; conditions: l02, 24 h, at 80 µg/mL
Staphylococcus aureus [15] = assay: Antibiofilm activity against methicillin-resistant Staphylococcus aureus clinical isolate 16 assessed as disruption of preformed biofilm up to 2 mg/L after 24 hrs by MTT assay; format: functional, organism-based; conditions: dose mg/L <=2, time 24.0 hrs; procedure, shortened: as §2
Staphylococcus aureus [16] = assay: Antibiofilm activity against methicillin-resistant Staphylococcus aureus ATCC 43300 assessed as reduction in biofilm biomass up to 1 mg/L after 24 hrs by scanning electronic microscopic imaging analysis; format: functional, organism-based; conditions: dose mg/L <=1, time 24.0 hrs
Procedure, shortened: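 Scanning electron microscopy of 24 h MRSA ATCC 43300 biofilm, untreated or grown with stepwise increasing compound concentrations.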

Staphylococcus aureus [17] = assay: Antibacterial activity against methicillin-resistant Staphylococcus aureus clinical isolate 2 assessed as bacterial growth inhibition after 24 hrs by CLSI protocol based broth microdilution assay; format: functional; procedure, shortened: as §1
Staphylococcus aureus [18] = assay: Antibiofilm activity against methicillin-resistant Staphylococcus aureus clinical isolate 11 assessed as disruption of preformed biofilm up to 2 mg/L after 24 hrs by MTT assay; format: functional, organism-based; conditions: dose mg/L <=2, time 24.0 hrs; procedure, shortened: as §2
Staphylococcus aureus [19] = assay: Antibacterial activity against methicillin-resistant Staphylococcus aureus clinical isolate 18 assessed as bacterial growth inhibition after 24 hrs by CLSI protocol based broth microdilution assay; format: functional; procedure, shortened: as §1
Candida albicans = assay: Antifungal activity against Candida albicans assessed as fungal growth inhibition after 24 hrs by CLSI protocol based broth microdilution assay; format: functional
Staphylococcus aureus [20] = assay: Antibacterial activity against methicillin-resistant Staphylococcus aureus clinical isolate 15 assessed as bacterial growth inhibition after 24 hrs by CLSI protocol based broth microdilution assay; format: functional; procedure, shortened: as §1
Staphylococcus aureus [21] = assay: Antibacterial activity against methicillin-resistant Staphylococcus aureus clinical isolate 9 assessed as bacterial growth inhibition after 24 hrs by CLSI protocol based broth microdilution assay; format: functional; procedure, shortened: as §1
Staphylococcus aureus [22] = assay: Antibacterial activity against methicillin-resistant Staphylococcus aureus clinical isolate 19 assessed as bacterial growth inhibition after 24 hrs by CLSI protocol based broth microdilution assay; format: functional; procedure, shortened: as §1
Enterococcus faecium = assay: Antibacterial activity against Enterococcus faecium assessed as bacterial growth inhibition after 24 hrs by CLSI protocol based broth microdilution assay; format: functional
Staphylococcus aureus [23] = assay: Antibiofilm activity against methicillin-resistant Staphylococcus aureus clinical isolate 5 assessed as disruption of preformed biofilm up to 2 mg/L after 24 hrs by MTT assay; format: functional, organism-based; conditions: dose mg/L <=2, time 24.0 hrs; procedure, shortened: as §2
Staphylococcus aureus [24] = assay: Antibacterial activity against Staphylococcus aureus assessed as bacterial growth inhibition after 24 hrs by CLSI protocol based broth microdilution assay; format: functional
Staphylococcus aureus [25] = assay: Antibacterial activity against methicillin-resistant Staphylococcus aureus clinical isolate 3 assessed as bacterial growth inhibition after 24 hrs by CLSI protocol based broth microdilution assay; format: functional; procedure, shortened: as §1
Staphylococcus aureus [26] = assay: Antibiofilm activity against methicillin-resistant Staphylococcus aureus clinical isolate 18 assessed as disruption of preformed biofilm up to 2 mg/L after 24 hrs by MTT assay; format: functional, organism-based; conditions: dose mg/L <=2, time 24.0 hrs; procedure, shortened: as §2
Staphylococcus aureus [27] = assay: Antibiofilm activity against methicillin-resistant Staphylococcus aureus clinical isolate 3 assessed as disruption of preformed biofilm up to 2 mg/L after 24 hrs by MTT assay; format: functional, organism-based; conditions: dose mg/L <=2, time 24.0 hrs; procedure, shortened: as §2
Candida tropicalis = assay: Antifungal activity against Candida tropicalis assessed as fungal growth inhibition after 24 hrs by CLSI protocol based broth microdilution assay; format: functional
Staphylococcus aureus [28] = assay: Antibiofilm activity against methicillin-resistant Staphylococcus aureus clinical isolate 2 assessed as disruption of preformed biofilm up to 2 mg/L after 24 hrs by MTT assay; format: functional, organism-based; conditions: dose mg/L <=2, time 24.0 hrs; procedure, shortened: as §2
Staphylococcus aureus [29] = assay: Antibacterial activity against methicillin-resistant Staphylococcus aureus clinical isolate 11 assessed as bacterial growth inhibition after 24 hrs by CLSI protocol based broth microdilution assay; format: functional; procedure, shortened: as §1
Staphylococcus aureus [30] = assay: Antibacterial activity against methicillin-resistant Staphylococcus aureus clinical isolate 8 assessed as bacterial growth inhibition after 24 hrs by CLSI protocol based broth microdilution assay; format: functional; procedure, shortened: as §1
Staphylococcus aureus [31] = assay: Antibacterial activity against methicillin-resistant Staphylococcus aureus clinical isolate 5 assessed as bacterial growth inhibition after 24 hrs by CLSI protocol based broth microdilution assay; format: functional; procedure, shortened: as §1
Staphylococcus aureus [32] = assay: Antibiofilm activity against methicillin-resistant Staphylococcus aureus clinical isolate 12 assessed as disruption of preformed biofilm up to 2 mg/L after 24 hrs by MTT assay; format: functional, organism-based; conditions: dose mg/L <=2, time 24.0 hrs; procedure, shortened: as §2
Bacillus cereus = assay: Antibacterial activity against Bacillus cereus assessed as bacterial growth inhibition after 24 hrs by CLSI protocol based broth microdilution assay; format: functional
Pseudomonas aeruginosa = assay: Antibacterial activity against Pseudomonas aeruginosa assessed as bacterial growth inhibition after 24 hrs by CLSI protocol based broth microdilution assay; format: functional
Staphylococcus aureus [33] = assay: Antibiofilm activity against methicillin-resistant Staphylococcus aureus clinical isolate 6 assessed as disruption of preformed biofilm up to 2 mg/L after 24 hrs by MTT assay; format: functional, organism-based; conditions: dose mg/L <=2, time 24.0 hrs; procedure, shortened: as §2
Staphylococcus aureus [34] = assay: Antibacterial activity against methicillin-resistant Staphylococcus aureus clinical isolate 7 assessed as bacterial growth inhibition after 24 hrs by CLSI protocol based broth microdilution assay; format: functional; procedure, shortened: as §1
Staphylococcus aureus [35] = assay: Antibacterial activity against methicillin-resistant Staphylococcus aureus clinical isolate 1 assessed as bacterial growth inhibition after 24 hrs by CLSI protocol based broth microdilution assay; format: functional; procedure, shortened: as §1

Oc1c(Br)cc(Cl)cc1CNc1cc(C(F)(F)F)ccc1Cl
active: Activity (Staphylococcus aureus [2]) | inhibition (Staphylococcus aureus [7]) | Activity (Staphylococcus aureus [8]) | Activity (Staphylococcus aureus [9]) | inhibition (Staphylococcus aureus [10]) | Activity (Staphylococcus aureus [11]) | Activity (Staphylococcus aureus [15]) | inhibition (Staphylococcus aureus [16]) | Activity (Staphylococcus aureus [18]) | Activity (Staphylococcus aureus [23]) | Activity (Staphylococcus aureus [26]) | Activity (Staphylococcus aureus [27]) | Activity (Staphylococcus aureus [28]) | Activity (Staphylococcus aureus [32]) | Activity (Staphylococcus aureus [33])
≤ 1 µg/mL: MIC (Staphylococcus aureus [1]) | MIC (Staphylococcus aureus [3]) | MIC (Staphylococcus aureus [4]) | MIC (Staphylococcus aureus [5]) | MIC (Staphylococcus aureus [6]) | MIC (Staphylococcus aureus [12]) | MIC (Staphylococcus aureus [13]) | MIC (Staphylococcus aureus [14]) | MIC (Staphylococcus aureus [17]) | MIC (Staphylococcus aureus [19]) | MIC (Staphylococcus aureus [20]) | MIC (Staphylococcus aureus [21]) | MIC (Staphylococcus aureus [22]) | MIC (Staphylococcus aureus [25]) | MIC (Staphylococcus aureus [29]) | MIC (Staphylococcus aureus [30]) | MIC (Staphylococcus aureus [31]) | MIC (Staphylococcus aureus [34]) | MIC (Staphylococcus aureus [35])
≤ 2 µg/mL: MIC (Enterococcus faecium) | MIC (Staphylococcus aureus [24]) | MIC (Bacillus cereus)
50%: Activity (GES1) | Activity (L02)
≥ 64 µg/mL: MIC (Escherichia coli) | MIC (Candida albicans) | MIC (Candida tropicalis) | MIC (Pseudomonas aeruginosa)
